Measurements taken from ChEMBL document CHEMBL1124794, “Synthesis, chemistry, and antineoplastic activity of alpha-halopyridinium salts: potential pyridone prodrugs of acylated vinylogous carbinolamine tumor inhibitors” (J Med Chem, 1990).

Tests used:
L1210 [1] = experiment: In vivo activity against murine L1210 tumor system at the dose of 21.6 mg/kg, activity expressed as KE; assay type: functional, Mus musculus
Outline: (§1)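 L1210 lymphocytic leukemia: ascitic fluid with ca. 10^6 cells injected ip into CD2F1 mice. Dosing started 24 h after inoculation and was repeated daily for five doses in total, from solutions or suspensions made fresh each day. Toxicity day survivors were scored on day 5. Body weight difference is day 5 minus day 1. %T/C is based on median survival time versus controls.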

L1210 [2] = experiment: In vivo activity against murine L1210 tumor system at the dose of 60mg/kg, activity expressed as %T/C.; assay type: functional, Mus musculus; outline: as §1
P388 [3] = experiment: In vivo activity against P388 Lymphocytic Leukemia in CD2F1 mice at the dose of 50 mg/kg, activity expressed as % T/C; assay type: functional, Mus musculus
Outline: (§2)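 CD2F1 mice were inoculated with ascitic fluid holding ca. 10^6 P388 cells. Drug was given daily from 24 h after inoculation, from solutions or suspensions made fresh each day, some as a saline suspension. TDS is survivors/initial animals on day 5. BWD is body weight on day 5 minus day 1. %T/C compares median survival of treated and control mice.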

P388 [4] = experiment: In vivo activity against P388 Lymphocytic Leukemia in CD2F1 mice at the dose of 25 mg/kg, activity expressed as % T/C; assay type: functional, Mus musculus; outline: as §2
[5] = In vivo activity against murine M5076 tumor system at the dose of 36 mg/kg, activity expressed as body weight difference; T-C; assay type: functional, Mus musculus
Outline: (§3)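 M5076: ascitic fluid with ca. 10^6 cells inoculated ip into CD2F1 mice. Dosing started 24 h after inoculation and was then given every 4 days for four doses in total, from solutions or suspensions made fresh each day. Toxicity day survivors were scored on day 5. Body weight difference is day 14 minus day 1. %T/C is based on median survival time versus controls.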

[6] = Half life at the buffer concentration of 0.05 M.; assay type: ADME
[7] = Effect of phosphate buffer on carbamate hydrolysis in acetonitrile-water at the concentration of 0.05 M on pH 7.4, 25 degree C.
Outline: (§4)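 Bis-carbamate in acetonitrile–water (1:1), 25 ± 0.1 °C. Citrate buffer at pH 3.0 or phosphate buffer at pH 7.4, at 0.01, 0.025 or 0.05 M, ionic strength 0.136 (KCl). Kinetics followed by HPLC as the decrease in bis-carbamate peak area. The regression slope of ln(area0/areat) vs time gave pseudo-first-order kobs. Duplicates averaged.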

P388 [8] = experiment: In vivo activity against P388 Lymphocytic Leukemia in CD2F1 mice at the dose of 50 mg/kg, activity expressed as KE; assay type: functional, Mus musculus
[9] = Effect of pH on carbamate hydrolysis in 0.05 M buffer concentration at the pH 7.4, 25 degree C.; assay type: ADME
Outline: (§5)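 Bis-carbamate in acetonitrile–water (1:1; buffer added to a 0.5 mg/mL acetonitrile solution), 0.05 M buffer, ionic strength 0.136 (KCl), 25 ± 0.1 °C. Buffers: phosphate pH 2.0; citrate pH 3.0–3.5; succinate pH 4.0; acetate pH 5.0; phosphate pH 6.0–8.0; borate pH 9.0; carbonate pH 10.0. HPLC bis-carbamate peak-area loss, ln(area0/areat) vs time slope = kobs. Duplicates averaged.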

P388 [10] = experiment: In vivo activity against P388 Lymphocytic Leukemia in CD2F1 mice at the dose of 12.5 mg/kg, activity expressed as KE; assay type: functional, Mus musculus
[11] = Half life at the pH 6.0; assay type: ADME; conditions: buffer; outline: as §5
P388 [12] = experiment: In vivo activity against P388 Lymphocytic Leukemia in CD2F1 mice at the dose of 50 mg/kg, activity expressed as TDS; 6/6; assay type: functional, Mus musculus; outline: as §2
[13] = Effect of pH on carbamate hydrolysis in 0.05 M buffer concentration at the pH 9.0, 25 degree C.; assay type: ADME; outline: as §5
[14] = Effect of pH on carbamate hydrolysis in 0.05 M buffer concentration at the pH 4.0, 25 degree C.; assay type: ADME; outline: as §5
[15] = Effect of pH on carbamate hydrolysis in 0.05 M buffer concentration at the pH 3.5, 25 degree C.; assay type: ADME; outline: as §5
[16] = Half life at the pH 8.0; assay type: ADME; conditions: buffer
P388 [17] = experiment: In vivo activity against P388 Lymphocytic Leukemia in CD2F1 mice at the dose of 12.5 mg/kg, activity expressed as % T/C; assay type: functional, Mus musculus; outline: as §2
[18] = Half life at the pH 7.4; assay type: ADME; conditions: buffer
L1210 [19] = experiment: In vivo activity against murine L1210 tumor system at the dose of 100 mg/kg, activity expressed as %T/C.; assay type: functional, Mus musculus
Outline: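 CD2F1 mice received ca. 10^6 L1210 cells in ascitic fluid ip. Treatment started 24 h after inoculation and was given daily for five doses in total. %T/C compares median survival time of treated and control animals.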

P388 [20] = experiment: In vivo activity against P388 Lymphocytic Leukemia in CD2F1 mice at the dose of 400 mg/kg, activity expressed as TDS; 2/6; assay type: functional, Mus musculus; outline: as §2
P388 [21] = experiment: In vivo activity against P388 Lymphocytic Leukemia in CD2F1 mice at the dose of 12.5 mg/kg, activity expressed as TDS; 6/6; assay type: functional, Mus musculus; outline: as §2
P388 [22] = experiment: In vivo activity against P388 Lymphocytic Leukemia in CD2F1 mice at the dose of 400 mg/kg, activity expressed as body weight difference; T-C; assay type: functional, Mus musculus; outline: as §2
P388 [23] = experiment: In vivo activity against P388 Lymphocytic Leukemia in CD2F1 mice at the dose of 25 mg/kg, activity expressed as body weight difference; T-C; assay type: functional, Mus musculus; outline: as §2
[24] = In vivo activity against murine M5076 tumor system at the dose of 21.6 mg/kg, activity expressed as body weight difference; T-C; assay type: functional, Mus musculus; outline: as §3
[25] = Half life at the buffer concentration of 0.025 M.; assay type: ADME; outline: as §4
P388 [26] = experiment: In vivo activity against P388 Lymphocytic Leukemia in CD2F1 mice at the dose of 25 mg/kg, activity expressed as TDS; 6/6; assay type: functional, Mus musculus; outline: as §2
[27] = In vivo activity against murine M5076 tumor system at the dose of 50 mg/kg, activity expressed as KE; assay type: functional, Mus musculus
[28] = Half life at the pH 7.0; assay type: ADME; conditions: buffer
Outline: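 Pyridinium-to-pyridone hydrolysis in 0.05 M phosphate buffer, ionic strength 0.25 M, 25 °C. pH set by meter. Loss of the pyridinium UV absorption maximum was followed over time to give pseudo-first-order k_obs and half-life.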

MX1 [29] = experiment: In vivo activity against murine MX-1 tumor system at the dose of 37.5 mg/kg, activity expressed as %T/C.; assay type: functional, Mus musculus
[30] = Half life at the concentration of 0.02 M.; assay type: ADME
[31] = Effect of pH on the hydrolysis of pyridinium Moity in 0.05 M buffer concentration at the pH 7.0; assay type: ADME
Outline: (§6)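 Pyridinium salt in 0.05 M phosphate buffer, pH 6.0–8.0 (set by pH meter), ionic strength 0.25 M, 25 °C. Decrease in the pyridinium UV absorbance maximum followed over time to give pseudo-first-order kobs and half-life.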

P388 [32] = experiment: In vivo activity against P388 Lymphocytic Leukemia in CD2F1 mice at the dose of 100 mg/kg, activity expressed as body weight difference; assay type: functional, Mus musculus; outline: as §2
[33] = Half life at the pH 6.5; assay type: ADME; conditions: buffer
MX1 [34] = experiment: In vivo activity against murine MX-1 tumor system at the dose of 75 mg/kg, activity expressed as body weight difference.; assay type: functional, Mus musculus
[35] = Effect of pH on the hydrolysis of pyridinium Moity in 0.05 M buffer concentration at the pH 6.0; assay type: ADME; outline: as §6

Row | SMILES | T/C (P388 [3]) [%] | T/C (P388 [4]) [%] | half-life [6] [min] | KE (P388 [8]) | KE (P388 [10]) | half-life [11] [min] | TDS (P388 [12]) | half-life [16] [min] | T/C (P388 [17]) [%] | half-life [18] [min] | TDS (P388 [21]) | TDS (P388 [26]) | other results
1 | CC(C)NC(=O)OCc1c(COC(=O)NC(C)C)c(-c2ccn(C)c(=O)c2)n2c1CCC2 | 132 | 130 | 53.5 | -0.38 | -1.39 | 51.4 | 6 | 54.1 | 116 | 53.5 | 6 | 6 | KE (L1210 [1]): -0.86; T/C (L1210 [2]): 141%; BWD [5]: 1.8 g; k obs [7]: 0.000217 s⁻¹; K obs [9]: 0.013 min⁻¹; K obs [13]: 0.0129 min⁻¹; K obs [14]: 0.0149 min⁻¹; K obs [15]: 0.0214 min⁻¹; T/C (L1210 [19]): 146%; TDS (P388 [20]): 2; BWD (P388 [22]): -1 g; BWD (P388 [23]): -0.6 g; BWD [24]: 1.7 g; half-life [25]: 51.9 min
2 | CC(C)NC(=O)OCc1c(COC(=O)NC(C)C)c(-c2cc[n+](C)c(F)c2)n2c1CCC2.[I-] | 157 | 141 | 34.6 | 1.32 | 0.75 | 158 | 6 | 13.3 | 149 | 20.5 | 6 | 6 | KE [27]: -1.59; half-life [28]: 33.8 min; T/C (MX1 [29]): 69%; half-life [30]: 133 min; K obs [31]: 0.0208 min⁻¹; BWD (P388 [32]): -7.6 g; half-life [33]: 45.3 min; BWD (MX1 [34]): 0.2 g; K obs [35]: 0.0044 min⁻¹
